The record followed here is ChEMBL document CHEMBL2163287, “Nitro seco analogues of the duocarmycins containing sulfonate leaving groups as hypoxia-activated prodrugs for cancer therapy” (J Med Chem, 2012).

In data set [1] the test system is SiHa. In words: Antitumor activity against human SiHa cells xenografted in immunocompromized gamma irradiated mouse assessed as number of colony forming cells per gram of tumor tissue at 42 umol/kg, iv tumor excised post 18 hrs followed by culturing for 14 days. The format is functional. An outline of the steps:
(§1)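 SiHa tumours grown subcutaneously in male mice from 10⁷ cultured cells; randomized at 8−10 mm mean diameter. Compound in phosphate-buffered saline with 4 equiv sodium bicarbonate, given via tail vein at the stated dose, alone or 5 min after 15 Gy whole-body cobalt-60 γ irradiation. Tumours excised 18 h after dosing, cells cultured 14 days for clonogens. Groups of 3 (drug alone) or 5 (radiation + drug).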
(In general: Xenograft models place foreign cells or tissue in a host animal.)

Data set [2] deals with SiHa. Kind of data set: Antitumor activity against human SiHa cells xenografted in immunocompromized gamma irradiated mouse assessed as log cell kill at 42 umol/kg, iv tumor excised post 18 hrs followed by culturing for 14 days under hypoxic condition. The class given is functional. The gist of the method:
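Male immunocompromised mice bearing subcutaneous tumours (10^7 cultured cells), randomized at 8–10 mm mean diameter. Compound in PBS with 4 equiv sodium bicarbonate given iv (tail vein), alone or 5 min after 15 Gy whole-body cobalt-60 γ-irradiation, which sterilizes oxygenated cells. Tumours excised 18 h after dosing and plated for clonogens for 14 days. n = 3 (vehicle or compound alone) or 5 (irradiated groups).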

The subject of data set [3] is SiHa. In words: Antitumor activity against human SiHa cells xenografted in immunocompromized mouse assessed as number of colony forming cells per gram of tumor tissue at 42 umol/kg, iv tumor excised post 18 hrs followed by culturing for 14 days. The class given is functional. The gist of the method: as §1
The subject of data set [4] is HT-29. In words: Cytotoxicity against human HT-29 cells under hypoxic condition assessed as inhibition of cell proliferation after 4 hrs by SRB method. The class given is functional, cell-based. The conditions noted are these: HT-29, 4 h. The gist of the method: (§2)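 Log-phase monolayers were exposed 4 h under 20% O₂ or anoxia (<20 ppm O₂), then stained with sulforhodamine B 5 days later. IC50, interpolated as the concentration reducing cell density to 50% of same-plate controls, is given as mean of 3−9 experiments. HCR = IC50(oxic)/IC50(hypoxic), taken as the mean of intraexperiment ratios from 3−6 experiments.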
For orientation: In SRB staining, fixed cells bind dye roughly in proportion to their protein.

Data set [5] concerns HT-29. Kind of data set: Cytotoxicity against human HT-29 cells under oxic condition assessed as inhibition of cell proliferation after 4 hrs by SRB method. The note with it: HT-29, 4 h. The class given is functional, cell-based. An outline of the steps:
as §2

Data set [6] deals with HT-29. Kind of data set: Ratio of IC50 for human HT-29 cells under oxic condition to IC50 for human HT-29 cells under hypoxic condition. The class given is functional. The gist of the method:
as §2

For data set [7], the system named is SiHa. In words: Cytotoxicity against human SiHa cells under hypoxic condition assessed as inhibition of cell proliferation after 4 hrs. The format is functional, cell-based. The gist of the method:
(§3)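 Log-phase monolayers were exposed to drug for 4 h, aerobic (20% O2) for line 5 and anoxic (<20 ppm O2) for line 4. Cell density was read by sulforhodamine B staining 5 days later. IC50 was interpolated as the concentration reducing density to 50% of same-plate controls; mean ± SEM of 3–9 experiments.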

In data set [8] the test system is SiHa. In words: Cytotoxicity against human SiHa cells under oxic condition assessed as inhibition of cell proliferation after 4 hrs. The format is functional, cell-based. The gist of the method:
as §3

For a further data set, the system named is NCI-H460. Kind of data set: Toxicity in human H460 cells xenografted immunocompromized mouse at 75 umol/kg, iv. The note with it: in vivo.

On to `COc1ccc(/C=C/C(=O)N2CC(COS(=O)(=O)Cc3ccccc3)c3c2cc([N+](=O)[O-])c2cc(S(=O)(=O)NCCOP(=O)(O)O)ccc32)cc1` (centres undefined), for which the log10cfu in the data set with SiHa [1] was found to be 4.32; with SiHa [3], 6.74. Besides, in the data set with SiHa [2], the LCK is listed as 0.78.
What is called IC50 is the concentration needed to halve the response being measured. As for `COc1cc2cc(C(=O)N3CC(COS(=O)(=O)Cc4ccccc4)c4c3cc([N+](=O)[O-])c3cc(C(=O)NCCO)ccc43)[nH]c2c(OC)c1OC` (centres undefined), the IC50 was 610 nM in the data set with HT-29 [4], 15000 nM in the data set with HT-29 [5], 160 nM in the data set with SiHa [7] and 900 nM in the data set with SiHa [8]. The “Ratio IC50” value in the data set with HT-29 [6] is 13.
With `NC(=O)c1ccc2c3c(cc([N+](=O)[O-])c2c1)N(C(=O)c1cc2cc(OCCOP(=O)(O)O)ccc2[nH]1)CC3COS(=O)(=O)Cc1ccccc1` (centres undefined), the log10cfu is 5.09 with SiHa [1] and 6.91 in the data set with SiHa [3]. Moreover, in the data set with SiHa [2], the LCK is 0.37. The Activity result in the data set with NCI-H460 is “Non-toxic”.
As to `COc1cc2cc(C(=O)N3CC(COS(=O)(=O)Cc4ccccc4)c4c3cc([N+](=O)[O-])c3cc(S(=O)(=O)NCCO)ccc43)[nH]c2c(OC)c1OC` (centres undefined), the IC50 in the data set on HT-29 [4] is 360 nM; in the data set with HT-29 [5] it was 8400 nM; in the data set on SiHa [7], 110 nM; with SiHa [8], 940 nM. The “Ratio IC50” value in the data set with HT-29 [6] amounted to 23.
The corresponding values for `COc1ccc(/C=C/C(=O)N2CC(COS(=O)(=O)Cc3ccccc3)c3c2cc([N+](=O)[O-])c2cc(S(=O)(=O)NCCO)ccc32)cc1` (centres undefined) are 950 nM, 47000 nM, 370 nM, 7300 nM and 50.
The corresponding values for `CN(C)CCOc1ccc2[nH]c(C(=O)N3CC(COS(=O)(=O)Cc4ccccc4)c4c3cc([N+](=O)[O-])c3cc(S(N)(=O)=O)ccc43)cc2c1` (centres undefined) are 90 nM, 1600 nM, 45 nM, 370 nM and 18.
As for `CN(C)CCOc1ccc2[nH]c(C(=O)N3CC(COS(=O)(=O)Cc4ccccc4)c4c3cc([N+](=O)[O-])c3cc(C(=O)NCCOP(=O)(O)O)ccc43)cc2c1` (centres undefined), the results for the log10cfu in the data set on SiHa [1] and in the data set on SiHa [3] were 4.42 and 6.92, respectively. Moreover, the LCK with SiHa [2] worked out at 0.98. Also, the Activity result in the data set on NCI-H460 is “Non-toxic”.
Turning to `COc1cc2cc(C(=O)N3CC(CCl)c4c3cc([N+](=O)[O-])c3cc(C(=O)NCCO)ccc43)[nH]c2c(OC)c1OC` (centres undefined), the IC50 came to 3200 nM in the data set on HT-29 [4] and 5700 nM in the data set with HT-29 [5]. Moreover, the “Ratio IC50” value in the data set with HT-29 [6] was 1.7.
Consider `COc1cc2cc(C(=O)N3CC(COS(=O)(=O)Cc4ccccc4)c4c3cc([N+](=O)[O-])c3cc(C#N)ccc43)[nH]c2c(OC)c1OC` (centres undefined), for which the concentration for half-maximal inhibition (IC50) was found to be 43 nM with HT-29 [4], 2600 nM with HT-29 [5], 26 nM with SiHa [7] and 650 nM in the data set on SiHa [8]. In addition, the “Ratio IC50” value in the data set with HT-29 [6] came out at 94.
`COc1cc2cc(C(=O)N3CC(COS(=O)(=O)Cc4ccccc4)c4c3cc([N+](=O)[O-])c3cc(C(=O)NCCOP(=O)(O)O)ccc43)[nH]c2c(OC)c1OC` (centres undefined): the log10cfu with SiHa [1] is recorded as 3.62; with SiHa [3], 6.71. The LCK with SiHa [2] turned out to be 1.78. Also, in the data set on NCI-H460, the Activity entry was “Non-toxic”.
With `CN(C)CCOc1ccc2[nH]c(C(=O)N3CC(COS(C)(=O)=O)c4c3cc([N+](=O)[O-])c3cc(S(=O)(=O)NCCOP(=O)(O)O)ccc43)cc2c1` (centres undefined), the log10cfu with SiHa [1] is 4.65; in the data set on SiHa [3] it was 7.18. In the data set with SiHa [2], the LCK is recorded as 0.33. Further, the Activity result in the data set with NCI-H460 is recorded as “Non-toxic”.
For `O=C(c1cc2cc(OCCN3CCOCC3)ccc2[nH]1)N1CC(COS(=O)(=O)Cc2ccccc2)c2c1cc([N+](=O)[O-])c1cc(S(=O)(=O)NCCOP(=O)(O)O)ccc21` (centres undefined), the log10cfu is given as 4.76 with SiHa [1] and 7.08 with SiHa [3]. Besides, in the data set with SiHa [2], the LCK came out at 0.34.
With `COc1ccc(/C=C/C(=O)N2CC(COS(C)(=O)=O)c3c2cc([N+](=O)[O-])c2cc(S(=O)(=O)NCCOP(=O)(O)O)ccc32)cc1` (centres undefined), the log10cfu with SiHa [1] is 4.75; in the data set with SiHa [3], 7.09. For the same molecule, in the data set on SiHa [2], the LCK is 0.71. Besides, in the data set on NCI-H460, the Activity entry is listed as “Non-toxic”.
As to `CN(C)CCOc1ccc2[nH]c(C(=O)N3CC(COS(C)(=O)=O)c4c3cc([N+](=O)[O-])c3cc(S(=O)(=O)NCCO)ccc43)cc2c1` (centres undefined), the IC50 in the data set with HT-29 [4] is 2200 nM; in the data set on HT-29 [5], 13000 nM; in the data set on SiHa [7], 380 nM; in the data set on SiHa [8] it was 4100 nM. Moreover, the “Ratio IC50” value with HT-29 [6] is on record as 7.4.
The like results for `COc1cc2cc(C(=O)N3CC(COS(C)(=O)=O)c4c3cc([N+](=O)[O-])c3cc(S(=O)(=O)NCCO)ccc43)[nH]c2c(OC)c1OC` (centres undefined) were, in that order, 14000 nM, 14000 nM, 2100 nM, 6300 nM and 8.6.
Turning to `COc1cc2cc(C(=O)N3CC(CCl)c4c3cc([N+](=O)[O-])c3cc(S(=O)(=O)NCCOP(=O)(O)O)ccc43)[nH]c2c(OC)c1OC` (centres undefined), the LCK in the data set on SiHa [2] was 0.54.
As for `O=C(c1cc2cc(OCCN3CCOCC3)ccc2[nH]1)N1CC(COS(=O)(=O)Cc2ccccc2)c2c1cc([N+](=O)[O-])c1cc(S(=O)(=O)NCCO)ccc21` (centres undefined), the IC50 in the data set on HT-29 [4] was greater than 20000 nM; in the data set with HT-29 [5] it was 50000 nM; in the data set with SiHa [7], 39 nM; in the data set on SiHa [8], 23000 nM. Besides, the “Ratio IC50” value with HT-29 [6] was less than 2.5.
`COc1cc2cc(C(=O)N3CC(COS(=O)(=O)Cc4ccccc4)c4c3cc([N+](=O)[O-])c3cc(S(=O)(=O)NCCOP(=O)(O)O)ccc43)[nH]c2c(OC)c1OC` (centres undefined): the log10cfu with SiHa [1] is recorded as 2.39; with SiHa [3], 6.53. The LCK in the data set on SiHa [2] is reported as 2.71.
As to `CN(C)CCOc1ccc2[nH]c(C(=O)N3CC(COS(=O)(=O)Cc4ccccc4)c4c3cc([N+](=O)[O-])c3cc(S(=O)(=O)NCCOP(=O)(O)O)ccc43)cc2c1` (centres undefined), the log10cfu is 4.92 in the data set on SiHa [1] and 6.92 in the data set with SiHa [3]. In addition, the LCK in the data set on SiHa [2] came to 0.18.
As to `COc1ccc(/C=C/C(=O)N2CC(COS(C)(=O)=O)c3c2cc([N+](=O)[O-])c2cc(S(=O)(=O)NCCO)ccc32)cc1` (centres undefined), the IC50 in the data set on HT-29 [4] amounted to 4100 nM; in the data set with HT-29 [5], 26000 nM; in the data set with SiHa [7], 320 nM; in the data set on SiHa [8] it was 11000 nM. The “Ratio IC50” value with HT-29 [6] is 31.
`CN(C)CCOc1ccc2[nH]c(C(=O)N3CC(CCl)c4c3cc([N+](=O)[O-])c3cc(C(=O)NCCOP(=O)(O)O)ccc43)cc2c1` (centres undefined): the log10cfu in the data set on SiHa [1] came to 3.11; with SiHa [3], 6.56. In addition, the LCK in the data set with SiHa [2] came to 2.21.
Take `CN(C)CCOc1ccc2[nH]c(C(=O)N3CC(COS(=O)(=O)Cc4ccccc4)c4c3cc([N+](=O)[O-])c3cc(S(=O)(=O)NCCO)ccc43)cc2c1` (centres undefined): the 50% inhibitory concentration (IC50) in the data set with HT-29 [4] came out at 3900 nM; in the data set with HT-29 [5] it was 38000 nM; in the data set with SiHa [7] it was 55 nM; in the data set with SiHa [8] it was 4500 nM. The “Ratio IC50” value in the data set with HT-29 [6] worked out at 9.7.
With `N#Cc1ccc2c3c(cc([N+](=O)[O-])c2c1)N(C(=O)c1cc2cc(OCCO)ccc2[nH]1)CC3COS(=O)(=O)Cc1ccccc1` (centres undefined), the IC50 amounted to 490 nM in the data set on HT-29 [4], 2500 nM in the data set on HT-29 [5], 35 nM with SiHa [7] and 710 nM with SiHa [8]. In addition, the “Ratio IC50” value in the data set on HT-29 [6] turned out to be 5.2.
The like results for `CN(C)CCOc1ccc2[nH]c(C(=O)N3CC(CCl)c4c3cc([N+](=O)[O-])c3cc(C(=O)NCCO)ccc43)cc2c1` (centres undefined) were, in that order, 110 nM, 12000 nM, 240 nM, 4200 nM and 485.
The like results for `CN(C)CCOc1ccc2[nH]c(C(=O)N3CC(COS(=O)(=O)Cc4ccccc4)c4c3cc([N+](=O)[O-])c3cc(C(N)=O)ccc43)cc2c1` (centres undefined) were, in that order, 38 nM, 2200 nM, 120 nM, 530 nM and 58.
